What all share (assay type): functional
For one assay, the system named is Staphylococcus aureus. In words: Antimicrobial activity against Staphylococcus aureus ATCC 6538. Put shortly:
(§1)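 Bacteria were subcultured on blood agar for 24 h at 37 °C, then tested by broth microdilution in cation-adjusted Mueller-Hinton broth. Compounds were in DMSO and given as twofold serial dilutions from 1024 down to 1, with a final inoculum of 10^5 CFU/mL. Plates were incubated 48 h at 35 °C. MIC was the lowest concentration preventing visible growth. Growth control was drug-free inoculated broth.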

The next assay deals with Escherichia coli. The experiment in a line: Antimicrobial activity against Escherichia coli ATCC 25922. Put shortly: as §1
The subject of another assay is Candida albicans. The experiment in a line: Antimicrobial activity against Candida albicans ATCC 10231. Put shortly: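 Yeast was subcultured on Sabouraud dextrose agar for 24 h at 35 °C. It was then tested by NCCLS M27-A broth microdilution in RPMI 1640 buffered with MOPS, pH 7.0. DMSO solutions were diluted twofold from 1024 […]. Final inoculum was 0.5×10^3–2.5×10^3 CFU/mL, read after 48 h at 35 °C. MIC was the lowest concentration visibly inhibiting growth.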

We go through 13 molecules from ChEMBL document CHEMBL1149769, “Synthesis and antimicrobial activity of some novel derivatives of benzofuran: part 2. The synthesis and antimicrobial activity of some novel 1-(1-benzofuran-2-yl)-2-mesitylethanone derivatives” (2008).

≈ marks a conversion by molar mass, not a printed value.

Regarding `Cc1cc(C)c(C/C(=N\OC(=O)c2ccccc2)c2cc3ccccc3o2)c(C)c1`, the MIC – broadly, the lowest concentration that inhibits growth of the organism – came out at 4 µg/mL (≈ 10.1 µM) against Staphylococcus aureus, 32 µg/mL (≈ 80.5 µM) in the assay with Escherichia coli and 64 µg/mL (≈ 161 µM) against Candida albicans.

In the case of `Cc1cc(C)c(C/C(=N/OCC(=O)NN)c2cc3ccccc3o2)c(C)c1`, the MIC against Staphylococcus aureus was 256 µg/mL (≈ 701 µM); against Escherichia coli, 64 µg/mL (≈ 175 µM); against Candida albicans, 32 µg/mL (≈ 87.6 µM).

Take `Cc1cc(C)c(CC(=O)CSC#N)c(C)c1`: the MIC is 256 µg/mL (≈ 1100 µM) with Staphylococcus aureus, 256 µg/mL (≈ 1100 µM) against Escherichia coli and 32 µg/mL (≈ 137 µM) in the assay with Candida albicans.

With `Cc1cc(C)c(C/C(=N/O)c2cc3ccccc3o2)c(C)c1`, the MIC in the assay on Staphylococcus aureus, in the assay with Escherichia coli and against Candida albicans was 128 µg/mL (≈ 436 µM) throughout.

On to `Cc1cc(C)c(CC(O)c2cc3ccccc3o2)c(C)c1` (stereo unspecified), for which the MIC against Staphylococcus aureus stood at 128 µg/mL (≈ 457 µM); in the assay with Escherichia coli, 128 µg/mL (≈ 457 µM); against Candida albicans, 64 µg/mL (≈ 228 µM).

With `Cc1cc(C)c(C/C(=N/NC(N)=O)c2cc3ccccc3o2)c(C)c1`, the figures for the MIC against Staphylococcus aureus, against Escherichia coli and with Candida albicans were 128 µg/mL (≈ 382 µM), 64 µg/mL (≈ 191 µM) and 64 µg/mL (≈ 191 µM), respectively.

As for `CO/N=C(\Cc1c(C)cc(C)cc1C)c1cc2ccccc2o1`, the MIC in the assay on Staphylococcus aureus was 256 µg/mL (≈ 833 µM); with Escherichia coli it was 128 µg/mL (≈ 416 µM); with Candida albicans, 64 µg/mL (≈ 208 µM).

For the molecule `Cc1cc(C)c(CC(O)CCl)c(C)c1` (stereo unspecified), the MIC with Staphylococcus aureus came to 128 µg/mL (≈ 602 µM); against Escherichia coli it was 64 µg/mL (≈ 301 µM); against Candida albicans, 32 µg/mL (≈ 150 µM).

As to `Cc1cc(C)c(CC(=O)CCl)c(C)c1`, the MIC amounted to 16 µg/mL (≈ 75.9 µM) in the assay with Staphylococcus aureus, 64 µg/mL (≈ 304 µM) against Escherichia coli and 16 µg/mL (≈ 75.9 µM) in the assay with Candida albicans.

As to `CCOC(=O)CO/N=C(\Cc1c(C)cc(C)cc1C)c1cc2ccccc2o1`, the MIC against Staphylococcus aureus, against Escherichia coli and with Candida albicans was 256 µg/mL (≈ 675 µM) in each case.

As for `Cc1cc(C)c(C/C(=N\OC(=O)Cc2ccccc2)c2cc3ccccc3o2)c(C)c1`, the MIC is 256 µg/mL (≈ 622 µM) against Staphylococcus aureus, 128 µg/mL (≈ 311 µM) against Escherichia coli and 128 µg/mL (≈ 311 µM) in the assay on Candida albicans.

For `OC(Cn1cncn1)(Cn1cncn1)c1ccc(F)cc1F` [FLUCONAZOLE], the MIC in the assay with Candida albicans came to 0.25 µg/mL (≈ 0.816 µM).

For the molecule `C[C@@H](O)[C@H]1C(=O)N2C(C(=O)O)=C(S[C@@H]3CN[C@H](C(=O)N(C)C)C3)[C@H](C)[C@H]12` [MEROPENEM], the MIC was 1 µg/mL (≈ 2.61 µM) in the assay with Staphylococcus aureus and 0.125 µg/mL (≈ 0.326 µM) against Escherichia coli.
